In data set [1] the test system is Sarcoma-180. The data set is described as follows: Antitumor activity against mouse Sarcoma 180 cells allografted in Swiss mouse assessed as survival time at 8 mg/kg, ip three doses were given at 24 hrs interval starting 24 hrs after allograft injection relative to control. The format is functional. As to conditions: route intraperitoneal. In outline: (§1)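 Swiss mice inoculated ip with 10^6 ascitic sarcoma 180 cells. Compound given ip daily ×3 at 24-h intervals, starting 24 h after inoculation. Controls received isotonic saline on the same schedule; 6 mice per group. Mice alive at 60 days counted as 60 days in mean survival (±SD).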

Data set [2] has as its system Sarcoma-180. The data set is described as follows: Antitumor activity against mouse Sarcoma 180 cells allografted in Swiss mouse at 8 mg/kg, ip three doses were given at 24 hrs interval starting 24 hrs after allograft injection relative to control. In kind it is functional. As to conditions: route intraperitoneal. In outline: (§2)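 Swiss mice given 10^6 ascitic sarcoma 180 cells ip; three ip doses at 24-h intervals starting 24 h later; controls received isotonic salt solution on the same schedule. […] Cures = alive without cancer cells at 60 days.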

The nature of data set [3]: Half life of the compound in water at pH 7 at 25 degC by spectrophotometry. The format is physicochemical. The method, boiled down:
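Compound dissolved in absolute ethanol, then diluted into 0.01 M Tris buffer brought to pH 7 with HCl, 25 °C. Absorbance at λmax followed over hours or days; log absorbance vs time fitted by least squares, rate constant and half-time taken from the slope.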

Data set [4] can be described thus: Acute toxicity in single ip dosed Swiss mouse assessed as death up to 5 days. The format is organism-based. As to conditions: in vivo. The method, boiled down: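 Male Swiss mice given one ip dose. LD50 taken as the single dose killing 50% of animals within 5 days.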
Data set [5] deals with Sarcoma-180. The data set is described as follows: Antitumor activity against mouse Sarcoma 180 cells allografted in Swiss mouse assessed as survival at 8 mg/kg, ip three doses were given at 24 hrs interval starting 24 hrs after allograft injection measured after 5 days. The format is functional, organism-based. Also noted: dose 8 mg/kg. The method, boiled down:
(§3)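 Swiss mice were injected ip with 10^6 ascitic sarcoma 180 cells. Three daily ip doses followed, the first 24 h after cell injection. The read-out was the number of mice surviving at 5 days, out of 6 treated.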

Data set [6] deals with Sarcoma-180. The data set can be described thus: Antitumor activity against mouse Sarcoma 180 cells allografted in Swiss mouse assessed as weight gain at 8 mg/kg, ip three doses were given at 24 hrs interval starting 24 hrs after allograft injection measured after 3 days relative to control. The format is functional. As to conditions: route intraperitoneal. The method, boiled down: (§4)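 Ascitic sarcoma 180 model in Swiss mice: 10^6 cells ip, then three ip doses at 24-h intervals beginning 24 h later. Mice were weighed 1 day after cell injection and again 3 days later (24 h after the third dose). Percent weight gain of treated mice was compared with saline-treated controls on the same schedule.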

The subject of data set [7] is Sarcoma-180. The data set is described as follows: Antitumor activity against mouse Sarcoma 180 cells allografted in Swiss mouse assessed as cure at 8 mg/kg, ip three doses were given at 24 hrs interval starting 24 hrs after allograft injection measured after 60 days. Further details: dose 8 mg/kg. The format is functional, organism-based. In outline:
(§5)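 Swiss mice given 10^6 ascitic sarcoma 180 cells ip. Starting 24 h later, three ip doses were given 24 h apart. Controls got isotonic salt solution on the same schedule. A cure was a mouse alive with no evidence of cancer cells 60 days after cell injection, reported per 6 mice.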

Data set [8] deals with Sarcoma-180. The data set can be described thus: Antitumor activity against mouse Sarcoma 180 cells allografted in Swiss mouse assessed as survival time at 60 mg/kg, ip three doses were given at 24 hrs interval starting 24 hrs after allograft injection relative to control. The format is functional. As to conditions: route intraperitoneal. In outline:
as §1

The test system of data set [9] is Sarcoma-180. The data set can be described thus: Antitumor activity against mouse Sarcoma 180 cells allografted in Swiss mouse at 60 mg/kg, ip three doses were given at 24 hrs interval starting 24 hrs after allograft injection relative to control. As to conditions: route intraperitoneal. The format is functional. The method, boiled down:
(§6)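 Swiss mice received 10^6 ascitic sarcoma 180 cells ip, then three ip doses 24 h apart starting at 24 h. Controls got isotonic salt solution on the same schedule. T/C% is mean survival time of treated over controls (6 mice per group).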

Data set [10] relates to Sarcoma-180. The data set is described as follows: Antitumor activity against mouse Sarcoma 180 cells allografted in Swiss mouse assessed as survival at 60 mg/kg, ip three doses were given at 24 hrs interval starting 24 hrs after allograft injection measured after 5 days. Further details: dose 60 mg/kg. The format is functional, organism-based. The method, boiled down: as §3

Data set [11] deals with Sarcoma-180. The data set is described as follows: Antitumor activity against mouse Sarcoma 180 cells allografted in Swiss mouse assessed as weight gain at 60 mg/kg, ip three doses were given at 24 hrs interval starting 24 hrs after allograft injection measured after 3 days relative to control. In kind it is functional. The following applies: route intraperitoneal. The method, boiled down:
as §4

The test system of data set [12] is Sarcoma-180. The data set can be described thus: Antitumor activity against mouse Sarcoma 180 cells allografted in Swiss mouse assessed as cure at 60 mg/kg, ip three doses were given at 24 hrs interval starting 24 hrs after allograft injection measured after 60 days. In kind it is functional, organism-based. Further details: dose 60 mg/kg. In outline:
as §5

Data set [13] is described as follows: Redox potential of the compound in alcohol-water solution. The following applies: buffer.
The test system of data set [14] is Sarcoma-180. The data set can be described thus: Antitumor activity against mouse Sarcoma 180 cells allografted in Swiss mouse assessed as survival time at 70 mg/kg, ip three doses were given at 24 hrs interval starting 24 hrs after allograft injection relative to control. The format is functional. The following applies: route intraperitoneal. The method, boiled down:
as §1

For data set [15], the system named is Sarcoma-180. The data set is described as follows: Antitumor activity against mouse Sarcoma 180 cells allografted in Swiss mouse at 70 mg/kg, ip three doses were given at 24 hrs interval starting 24 hrs after allograft injection relative to control. In kind it is functional. As to conditions: route intraperitoneal. The method, boiled down:
as §2

Data set [16] has as its system Sarcoma-180. The data set can be described thus: Antitumor activity against mouse Sarcoma 180 cells allografted in Swiss mouse assessed as survival at 70 mg/kg, ip three doses were given at 24 hrs interval starting 24 hrs after allograft injection measured after 5 days. In kind it is functional, organism-based. Also noted: dose 70 mg/kg. The method, boiled down:
as §3

Data set [17] has as its system Sarcoma-180. The data set is described as follows: Antitumor activity against mouse Sarcoma 180 cells allografted in Swiss mouse assessed as weight gain at 70 mg/kg, ip three doses were given at 24 hrs interval starting 24 hrs after allograft injection measured after 3 days relative to control. In kind it is functional. The following applies: route intraperitoneal. In outline: as §4

The subject of data set [18] is Sarcoma-180. The data set is described as follows: Antitumor activity against mouse Sarcoma 180 cells allografted in Swiss mouse assessed as cure at 70 mg/kg, ip three doses were given at 24 hrs interval starting 24 hrs after allograft injection measured after 60 days. The format is functional, organism-based. Further details: dose 70 mg/kg. The method, boiled down:
as §5

Data set [19] deals with Sarcoma-180. The data set is described as follows: Antitumor activity against mouse Sarcoma 180 cells allografted in Swiss mouse assessed as survival time at 200 mg/kg, ip three doses were given at 24 hrs interval starting 24 hrs after allograft injection relative to control. In kind it is functional. As to conditions: route intraperitoneal. The method, boiled down: as §1

The subject of data set [20] is Sarcoma-180. The data set is described as follows: Antitumor activity against mouse Sarcoma 180 cells allografted in Swiss mouse at 200 mg/kg, ip three doses were given at 24 hrs interval starting 24 hrs after allograft injection relative to control. The following applies: route intraperitoneal. In kind it is functional. The method, boiled down: as §6
The subject of data set [21] is Sarcoma-180. The data set can be described thus: Antitumor activity against mouse Sarcoma 180 cells allografted in Swiss mouse assessed as survival at 200 mg/kg, ip three doses were given at 24 hrs interval starting 24 hrs after allograft injection measured after 5 days. Further details: dose 200 mg/kg. The format is functional, organism-based. The method, boiled down:
as §3

The test system of data set [22] is Sarcoma-180. The data set is described as follows: Antitumor activity against mouse Sarcoma 180 cells allografted in Swiss mouse assessed as weight gain at 200 mg/kg, ip three doses were given at 24 hrs interval starting 24 hrs after allograft injection measured after 3 days relative to control. The format is functional. The following applies: route intraperitoneal. In outline:
as §4

Calls of active or inactive are those of the source. The rule behind the calls is not given here.

As for `O=C1C(Cl)=CC(=NBr)C=C1Cl`, the Survival in data set [1] turned out to be 27.2 days. For the same compound, in data set [2], the T/C turned out to be 165%. For the same compound, the half-life in data set [3] is 0.154 days. The LD50 at 120 h in [4] came out at 20 mg/kg. In addition, in data set [5], the outcome was Active. In addition, in [6], the Activity is -5.1%. In addition, the result in [7] was inactive.
Take `COC1=C/C(=N\O)C=CC1=O`: in data set [8], the Survival amounted to 18.5 days. In addition, the T/C in data set [9] was found to be 173%. Also, in data set [3], the half-life was 12.4 days. Also, the LD50 at 120 h in data set [4] was 120 mg/kg. In addition, the outcome in data set [10] was Active. Further, the Activity in data set [11] worked out at 1.9%. The outcome in data set [12] was inactive. Further, the Redox potential in data set [13] was determined as 0.521 V.
On to `O=C1C=C/C(=N/O)C=C1Cl`, for which, in data set [14], the Survival is 12.2 days. This compound registered a T/C in data set [15] of 130%. This compound gave a half-life in [3] of 13.1 days. In addition, in data set [4], the LD50 at 120 h was found to be 240 mg/kg. Moreover, the outcome in data set [16] was Active. Also, the Activity in [17] was determined as 13.4%. Besides, the outcome in [18] was inactive. For the same compound, in data set [13], the Redox potential amounted to 0.516 V.
Regarding `O=C1C=C/C(=N/O)C(I)=C1`, the Survival in data set [19] was 23.7 days. In addition, the T/C in data set [20] is given as 171%. Moreover, the LD50 at 120 h in data set [4] came out at 550 mg/kg. In addition, in [21], the outcome was Active. Besides, in [22], the Activity is 0%. The compound further had a Redox potential in [13] of 0.531 V.

As a reminder, the T/C is the ratio of treated to control. For orientation: half-life means the time in which the quantity being followed falls by half. A high value points to slow decline. What is called LD50 is the dose at which mortality reaches 50%.
